From the M2OR odorant receptor database

Legend:
Conditions in all cases: stereoisomer not certain
[1] = target: T1, UniProt Q924X8
T1 sequence (whole entry): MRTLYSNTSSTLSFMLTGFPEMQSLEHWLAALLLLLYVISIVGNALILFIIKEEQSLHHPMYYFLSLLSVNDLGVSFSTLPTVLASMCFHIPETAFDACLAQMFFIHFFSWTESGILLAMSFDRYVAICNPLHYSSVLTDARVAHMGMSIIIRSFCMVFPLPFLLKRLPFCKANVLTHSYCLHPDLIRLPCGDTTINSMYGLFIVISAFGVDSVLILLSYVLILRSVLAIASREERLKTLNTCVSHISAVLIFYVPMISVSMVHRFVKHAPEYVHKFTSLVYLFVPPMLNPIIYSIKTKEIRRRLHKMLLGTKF
In short: (§1)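 Whether a receptor–molecule pair is responsive (active) rests on the original authors' judgment that its measured signal was statistically different from baseline. Pairs without that judgment are non-responsive (inactive). Sources used varied assay methods, commonly transient luciferase assays in mammalian cell lines.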

[2] = target: T2, UniProt Q9EPN9
T2 sequence (whole entry): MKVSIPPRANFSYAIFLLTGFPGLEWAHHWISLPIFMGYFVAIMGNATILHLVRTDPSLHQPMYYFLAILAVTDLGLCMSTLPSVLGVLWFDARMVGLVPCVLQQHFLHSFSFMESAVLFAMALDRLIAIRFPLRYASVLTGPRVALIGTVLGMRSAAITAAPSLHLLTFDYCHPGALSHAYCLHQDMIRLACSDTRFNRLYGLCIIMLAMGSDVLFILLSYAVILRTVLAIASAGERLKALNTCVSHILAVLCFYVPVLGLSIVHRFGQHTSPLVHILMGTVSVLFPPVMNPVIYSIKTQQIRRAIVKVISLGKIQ
In short: as §1

[3] = target: UniProt Q9R0K2
Sequence of UniProt Q9R0K2 (Q9R0K2 as listed by the source): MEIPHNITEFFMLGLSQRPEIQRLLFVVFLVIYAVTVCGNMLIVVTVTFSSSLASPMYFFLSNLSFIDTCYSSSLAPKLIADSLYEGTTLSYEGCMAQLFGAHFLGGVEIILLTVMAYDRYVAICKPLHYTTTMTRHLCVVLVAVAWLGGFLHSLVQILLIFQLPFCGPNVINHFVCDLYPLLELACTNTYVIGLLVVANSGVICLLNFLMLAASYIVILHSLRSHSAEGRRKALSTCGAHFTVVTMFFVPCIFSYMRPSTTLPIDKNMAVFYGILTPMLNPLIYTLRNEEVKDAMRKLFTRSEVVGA
In short: as §1

[4] = target: T3, UniProt Q9WU86
T3 sequence (whole entry): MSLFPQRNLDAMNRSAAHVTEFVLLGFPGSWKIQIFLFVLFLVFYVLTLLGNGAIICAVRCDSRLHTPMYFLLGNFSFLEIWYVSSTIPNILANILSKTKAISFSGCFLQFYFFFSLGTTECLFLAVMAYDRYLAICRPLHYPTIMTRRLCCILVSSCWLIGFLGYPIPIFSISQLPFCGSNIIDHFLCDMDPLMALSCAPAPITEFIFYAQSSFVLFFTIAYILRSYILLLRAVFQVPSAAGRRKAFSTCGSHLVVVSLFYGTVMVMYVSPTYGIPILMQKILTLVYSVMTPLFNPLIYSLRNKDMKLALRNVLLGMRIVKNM
In short: as §1

[5] = target: T4, UniProt Q9WU94
T4 sequence (whole entry): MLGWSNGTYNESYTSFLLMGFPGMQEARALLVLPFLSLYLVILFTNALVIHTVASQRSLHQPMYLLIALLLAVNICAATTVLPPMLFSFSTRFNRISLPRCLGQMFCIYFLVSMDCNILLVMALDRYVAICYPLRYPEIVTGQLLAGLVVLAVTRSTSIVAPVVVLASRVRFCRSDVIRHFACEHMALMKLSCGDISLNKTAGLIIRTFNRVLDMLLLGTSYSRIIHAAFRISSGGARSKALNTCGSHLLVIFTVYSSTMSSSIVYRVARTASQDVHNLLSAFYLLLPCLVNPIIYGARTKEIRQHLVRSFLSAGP
In short: as §1

[6] = target: T5, UniProt Q9WVD7
T5 sequence (whole entry): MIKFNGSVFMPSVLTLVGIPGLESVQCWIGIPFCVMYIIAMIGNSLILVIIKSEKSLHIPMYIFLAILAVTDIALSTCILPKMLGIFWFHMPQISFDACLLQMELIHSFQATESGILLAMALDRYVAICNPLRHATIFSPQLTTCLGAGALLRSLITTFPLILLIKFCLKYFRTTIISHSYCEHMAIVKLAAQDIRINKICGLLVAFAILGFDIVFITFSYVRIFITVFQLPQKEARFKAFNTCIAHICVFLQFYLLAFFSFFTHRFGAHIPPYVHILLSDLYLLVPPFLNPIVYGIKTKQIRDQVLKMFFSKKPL
In short: as §1

[7] = target: T6, UniProt Q99NH4
T6 sequence (whole entry): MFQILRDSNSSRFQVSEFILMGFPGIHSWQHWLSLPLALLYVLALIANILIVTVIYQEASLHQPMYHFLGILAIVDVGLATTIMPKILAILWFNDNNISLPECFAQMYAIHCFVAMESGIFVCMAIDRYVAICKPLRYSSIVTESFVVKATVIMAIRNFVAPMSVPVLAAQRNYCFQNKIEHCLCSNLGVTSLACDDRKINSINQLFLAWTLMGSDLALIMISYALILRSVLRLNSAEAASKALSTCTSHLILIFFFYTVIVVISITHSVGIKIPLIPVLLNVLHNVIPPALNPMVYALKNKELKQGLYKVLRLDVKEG
In short: as §1

[8] = target: T7, UniProt Q924H8
T7 sequence (whole entry): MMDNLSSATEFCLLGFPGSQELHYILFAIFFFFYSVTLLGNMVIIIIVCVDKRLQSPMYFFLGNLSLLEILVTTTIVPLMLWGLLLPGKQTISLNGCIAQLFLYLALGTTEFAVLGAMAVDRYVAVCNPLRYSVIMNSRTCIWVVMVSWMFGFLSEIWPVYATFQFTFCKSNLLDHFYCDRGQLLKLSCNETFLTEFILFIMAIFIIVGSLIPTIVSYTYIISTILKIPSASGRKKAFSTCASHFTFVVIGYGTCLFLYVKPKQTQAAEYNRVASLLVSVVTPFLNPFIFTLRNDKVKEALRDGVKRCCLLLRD
In short: as §1

[9] = target: UniProt Q9EQB5
Sequence of UniProt Q9EQB5 (Q9EQB5 as listed by the source): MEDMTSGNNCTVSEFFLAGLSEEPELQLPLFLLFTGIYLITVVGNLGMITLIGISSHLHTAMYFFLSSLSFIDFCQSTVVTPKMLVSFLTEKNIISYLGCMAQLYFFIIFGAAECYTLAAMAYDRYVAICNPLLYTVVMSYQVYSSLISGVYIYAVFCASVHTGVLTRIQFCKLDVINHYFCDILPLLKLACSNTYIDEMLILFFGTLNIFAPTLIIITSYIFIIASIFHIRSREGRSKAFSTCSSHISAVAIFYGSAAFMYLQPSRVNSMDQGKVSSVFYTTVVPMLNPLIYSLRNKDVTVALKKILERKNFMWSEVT
In short: as §1
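Also: active if original authors judged signal statistically different from baseline.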

SMILES: CCCCCCC(=O)[O-].[H+]
- odorant receptor agonist call [1]: inactive
- odorant receptor agonist call [2]: inactive
- odorant receptor agonist call [3]: inactive
- odorant receptor agonist call [4]: inactive
- odorant receptor agonist call [5]: inactive
- odorant receptor agonist call [6]: active

SMILES: CCCCCCCCCCC(=O)O
- odorant receptor agonist call [7]: inactive

SMILES: O=C(O)CCCCCC(=O)O
- odorant receptor agonist call [1]: active
- odorant receptor agonist call [7]: inactive
- odorant receptor agonist call [5]: inactive
- odorant receptor agonist call [6]: inactive

SMILES: O=C([O-])CCCCC(=O)[O-].[H+].[H+]
- odorant receptor agonist call [1]: active
- odorant receptor agonist call [7]: inactive
- odorant receptor agonist call [5]: inactive
- odorant receptor agonist call [6]: inactive

SMILES: CCCCCC1=C(C)CCC1=O
- odorant receptor agonist call [8]: inactive
- odorant receptor agonist call [2]: inactive
- odorant receptor agonist call [3]: inactive
- odorant receptor agonist call [4]: inactive

SMILES: CCCCCCCC(=O)[O-].[H+]
- odorant receptor agonist call [1]: inactive
- odorant receptor agonist call [7]: active
- odorant receptor agonist call [2]: inactive
- odorant receptor agonist call [3]: inactive
- odorant receptor agonist call [4]: inactive
- odorant receptor agonist call [5]: inactive
- odorant receptor agonist call [6]: active

SMILES: CCCCCO
- odorant receptor agonist call [1]: inactive
- odorant receptor agonist call [7]: inactive
- odorant receptor agonist call [2]: inactive
- odorant receptor agonist call [3]: inactive
- odorant receptor agonist call [4]: inactive
- odorant receptor agonist call [5]: inactive
- odorant receptor agonist call [6]: inactive

SMILES: O=C(O)CCCCCCCCCCC(=O)O
- odorant receptor agonist call [7]: inactive

SMILES: CC(=O)OCC=C(C)C
- odorant receptor agonist call [8]: inactive
- odorant receptor agonist call [2]: inactive
- odorant receptor agonist call [3]: inactive
- odorant receptor agonist call [4]: inactive

SMILES: O=C1CCOc2ccccc21
- odorant receptor agonist call [8]: inactive
- odorant receptor agonist call [2]: inactive
- odorant receptor agonist call [3]: inactive
- odorant receptor agonist call [4]: inactive

SMILES: O=C(O)CCCCCCCCCC(=O)O
- odorant receptor agonist call [7]: inactive

SMILES: O=C(O)CCCCBr
- odorant receptor agonist call [1]: active
- odorant receptor agonist call [7]: inactive
- odorant receptor agonist call [5]: inactive
- odorant receptor agonist call [6]: inactive

SMILES: O=C(O)CCCBr
- odorant receptor agonist call [1]: active
- odorant receptor agonist call [7]: inactive
- odorant receptor agonist call [5]: inactive
- odorant receptor agonist call [6]: inactive

SMILES: CC(C)=CCCC(C)CCO (centres undefined)
- odorant receptor agonist call [8]: inactive
- odorant receptor agonist call [2]: inactive
- odorant receptor agonist call [3]: inactive
- odorant receptor agonist call [4]: inactive

SMILES: CCC(=O)C(=O)CC
- odorant receptor agonist call [8]: inactive
- odorant receptor agonist call [2]: inactive
- odorant receptor agonist call [3]: inactive
- odorant receptor agonist call [4]: inactive

SMILES: O=C([O-])CCC(=O)[O-].[H+].[H+]
- odorant receptor agonist call [7]: inactive

SMILES: CCCCCCCCCCCC(=O)O
- odorant receptor agonist call [7]: inactive

SMILES: CCCCCOC(=O)CCCCC
- odorant receptor agonist call [8]: inactive
- odorant receptor agonist call [2]: inactive
- odorant receptor agonist call [3]: inactive
- odorant receptor agonist call [4]: inactive

SMILES: O=c1ccc2ccccc2o1
- odorant receptor agonist call [2]: inactive
- odorant receptor agonist call [3]: inactive
- odorant receptor agonist call [4]: active

SMILES: CC1CCCCCCCCCCCCC(=O)C1 (centres undefined)
- odorant receptor agonist call [9]: inactive

SMILES: CCC(=O)O
- odorant receptor agonist call [8]: inactive
- odorant receptor agonist call [2]: inactive
- odorant receptor agonist call [3]: inactive
- odorant receptor agonist call [4]: inactive

SMILES: CCCC(C)=O
- odorant receptor agonist call [2]: inactive
- odorant receptor agonist call [3]: inactive
- odorant receptor agonist call [4]: inactive
- odorant receptor agonist call [5]: inactive

SMILES: O=C(c1ccccc1)c1ccccc1
- odorant receptor agonist call [8]: inactive
- odorant receptor agonist call [2]: inactive
- odorant receptor agonist call [3]: inactive
- odorant receptor agonist call [4]: inactive

SMILES: C=CCOC(=O)CCCCCC
- odorant receptor agonist call [8]: inactive
- odorant receptor agonist call [2]: inactive
- odorant receptor agonist call [3]: inactive
- odorant receptor agonist call [4]: inactive

SMILES: CCCCCCCCCS
- odorant receptor agonist call [8]: active
- odorant receptor agonist call [2]: inactive
- odorant receptor agonist call [3]: inactive
- odorant receptor agonist call [4]: inactive

SMILES: CCC(C(=O)O)c1ccccc1 (centres undefined)
- odorant receptor agonist call [2]: active
- odorant receptor agonist call [3]: inactive
- odorant receptor agonist call [4]: inactive

SMILES: O=C(O)CCCCCCCCCBr
- odorant receptor agonist call [7]: inactive

SMILES: CC(=O)OCc1ccccc1
- odorant receptor agonist call [8]: inactive
- odorant receptor agonist call [2]: inactive
- odorant receptor agonist call [3]: inactive
- odorant receptor agonist call [4]: inactive

SMILES: CCOC(=O)C(C)C
- odorant receptor agonist call [8]: inactive
- odorant receptor agonist call [2]: inactive
- odorant receptor agonist call [3]: inactive
- odorant receptor agonist call [4]: inactive

SMILES: CCCCOC(=O)C(C)OC(=O)CCC (centres undefined)
- odorant receptor agonist call [2]: inactive
- odorant receptor agonist call [3]: inactive
- odorant receptor agonist call [4]: inactive
